Assay outcomes deposited in PubChem BioAssay by Broad Institute.
RAD54 inh – blocks human RAD54 Holliday junction branch migration; Q92698; FAM/BHQ fluorescence; inhibition, % at 10.4 µM; 360,000 tested, 0.14% active;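 active = mean normalized replicate activity at least 40 and at least half of replicates scoring 40 or more; inconclusive = only one of the two criteria met; inactive = mean below 40 and under half of replicates reaching 40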;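 also: 0% = median of neutral control wells and 100% = median of positive control wells; inhibitors cause a drop in the FAM fluorescence signal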
PvdQ acylase – P. aeruginosa PvdQ acylase inhibition; purified PvdQ acylase, fluorescence plate reader; inhibition, % at 10 µM; 340,000 tested, 0.063% active; AID 488965; in the data active = inhibition above about 30%, passing the limit was not always enough; inconclusive = no clear call, values can overlap the other calls;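 also: 0% = vehicle neutral wells and 100% = reference inhibitor wells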
dFosB act-1 – activators of mouse delta FosB homodimer; P13346; purified delta FosB, TAMRA-CDK5 oligo fluorescence polarization; percent of positive-control signal above neutral wells; activation, % at 25 µM; 340,000 tested, 0.99% active; AID 493131;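 active = mean activation above about 17%, with every replicate also reaching it, limit read from the data, passing the limit was not always enough; inconclusive = only one of the two conditions met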
S100A4 inh HTS – inhibitors of human S100A4 binding to myosin IIA peptide; S100A4/TAMRA-MyoIIA peptide fluorescence polarization; inhibition, % at 10.7 µM; 360,000 tested, 0.14% active;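 active = mean inhibition of at least 70% across replicates, with every replicate also reaching that level; inconclusive = mean inhibition reaches 70% but some replicates fall short; inactive = mean inhibition below 70%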
Target sequence (P26447 whole entry, looked up): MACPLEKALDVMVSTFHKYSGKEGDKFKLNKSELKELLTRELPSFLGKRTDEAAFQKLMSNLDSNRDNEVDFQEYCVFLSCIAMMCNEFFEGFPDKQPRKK
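incubation = readout 5 min after mixing, signal stable up to 60 min | system = S100A4 monomer protein | buffer or medium = HEPES pH 7.2 with CaCl2, KCl, NaCl, DTT, Triton | benchmarks = neutral control DMSO, positive control TFP | also added = fluorescent myosin IIA peptide, 5 nM | compound dosing = one concentration per compound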
SR-BI HDL uptake – blocks mouse SR-BI lipid uptake from DiI-HDL. Q61009. ldlA[mSR-BI] CHO cells, DiI-HDL uptake fluorescence, 3 h. inhibition, % at 12.5 µM. 320,000 tested, 0.96% active. AID 488896;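 active = mean replicate inhibition of at least 70% and a set share of replicates each scoring 70 or more; inconclusive = meets just one of the two criteria; inactive = fails both criteria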;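 also: 0% = median of neutral control wells and 100% = median of positive control wells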
Target sequence (Q61009 whole entry, looked up): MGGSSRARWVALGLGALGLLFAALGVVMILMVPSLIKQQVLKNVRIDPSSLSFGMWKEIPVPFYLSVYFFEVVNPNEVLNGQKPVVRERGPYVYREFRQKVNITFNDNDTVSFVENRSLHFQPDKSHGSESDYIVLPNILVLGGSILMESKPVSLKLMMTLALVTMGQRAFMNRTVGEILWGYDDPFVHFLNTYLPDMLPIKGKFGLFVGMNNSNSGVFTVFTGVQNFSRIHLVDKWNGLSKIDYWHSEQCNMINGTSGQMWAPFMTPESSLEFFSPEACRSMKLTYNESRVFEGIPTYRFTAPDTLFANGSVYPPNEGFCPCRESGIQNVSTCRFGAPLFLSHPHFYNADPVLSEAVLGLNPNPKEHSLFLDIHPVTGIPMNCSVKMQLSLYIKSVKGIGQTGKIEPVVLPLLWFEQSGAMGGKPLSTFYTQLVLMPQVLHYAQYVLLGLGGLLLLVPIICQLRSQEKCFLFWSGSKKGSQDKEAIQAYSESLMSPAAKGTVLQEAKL
SR-BI uptake up – activators of SR-BI mediated HDL lipid uptake. CHO ldlA[mSR-BI] cells, DiI-HDL uptake fluorescence, 3 h; 100 = double the neutral-control signal. activation, % at 12.5 µM. 320,000 tested, 0.096% active. AID 504775;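 active = mean replicate activation of at least 60% and every replicate at or above 60%; inconclusive = mean or all-replicate condition met, but not both; inactive = mean below 60% and not all replicates reaching 60%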;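 also: 0% = median plate neutral-control signal and 100% = twice that signal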
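Assay system: CHO ldlA[mSR-BI] cells, LDL receptor-null, SR-BI overexpressing; medium: Ham's F12 with 0.5% BSA, HEPES 25 mM, pH 7.4; also added: DiI-HDL 10 µg/mL; timing: 3 h uptake period with compound, 37 °C; signal: DiI fluorescence, bottom read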
dFosB act-2 – activators of mouse delta FosB homodimer DNA binding; shares compounds with dFosB act-1; purified delta FosB, TAMRA-CDK5 oligo fluorescence polarization; normalised: neutral wells 0, positive control 100; activation, % at 24.9 µM; 2,400 tested, under 10 active; AID 588690;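 active = highest replicate activation at or above 34% and every replicate reaching that threshold; inconclusive = meets only one of the two criteria; inactive = meets neither criterion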;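 also: higher polarization means more probe DNA bound by delta FosB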
The depositor's hits bear a star; u = inconclusive; x = no result given. Rows were chosen to be rich in hits. Some 1.6% of all compounds tested hit in one or more screens of this group.

SMILES	RAD54 inh	PvdQ acylase	dFosB act-1	S100A4 inh HTS	SR-BI HDL uptake	SR-BI uptake up	dFosB act-2
Cc1ccc2c(C)nc(N/C(N)=N/S(=O)(=O)c3ccccc3)nc2c1	-14	-10	25*	0	-19	19	-5
CC(=O)Nc1ccc2c(c1)C(=O)N(c1cccc(C)c1)C2=O	x	-1	20*	-2	x	x	4
O=C(CSc1nc2ccsc2c(=O)n1Cc1ccc(C(=O)O)cc1)NCC1CCCO1 (stereo unspecified)	2	-2	-3	-8	-12	12	x
CCCCCCOC(=O)C[N+](C)(C)CCOC1CC2CCC1(C)C2(C)C (stereo unspecified)	-5	3	1	x	-1	1	x
CSc1ccccc1NC(=O)CN(Cc1ccc(Cl)cc1)S(C)(=O)=O	2	-4	-17	x	19	-19	x
COc1cc(-c2cc(C(=O)Nc3cccc(S(=O)(=O)N(C)C)c3)c3ccccc3n2)cc(OC)c1OC	7	-4	41*	-4	x	x	5
COC(=O)c1c(NC(=O)c2ccco2)sc(C)c1C	-11	-10	-1	x	50	-50	x
CCCC#Cc1cnc2c(c1)C(=O)N([C@H](C)CO)C[C@H](C)[C@H](CN(C)Cc1ccncc1)O2	-5	x	x	6	x	x	x
COc1cc(C(=O)Nc2nnc(-c3sccc3C)s2)cc(OC)c1OC	10	-9	17*	x	12	-12	6
O=C(Cc1ccncc1)NCC[C@@H]1CC[C@H](NC(=O)C2CCC2)[C@@H](CO)O1	1	x	x	12	x	x	x
Cc1cc(NC(=O)c2cc(-c3ccc(C)c(C)c3)nc3ccccc23)no1	-8	-8	-6	x	69	-69	x
Cc1c(Cl)cccc1NC(=O)Cn1nnc(C(=O)NCc2cccs2)c1N	x	-10	39*	x	-18	18	-3
CN(C)CCCNC(=O)/C(=C\c1ccc(-c2cccc([N+](=O)[O-])c2)o1)NC(=O)c1ccccc1	x	9	15	2	-9	9	x
O=C(Nc1cccc(Cl)c1)N1C[C@H]2[C@@H](c3ccccc31)[C@@H](CO)N2C(=O)C1CCCC1	7	x	x	x	x	x	x
CCn1c(Cn2nnc(-c3ccccc3)n2)nnc1SCC(=O)Nc1cccc(C(C)=O)c1	-3	-8	-5	7	67	-67	x
COc1ccc(-c2cc(C(=O)Nc3nc4c(C)cccc4s3)c3ccccc3n2)cc1OC	x	-19	39*	x	68	-68	1
Cc1noc(C)c1NC(=O)Nc1ccc2c(c1)CC(=O)N([C@@H](C)CO)C[C@H](C)[C@@H](CN(C)S(C)(=O)=O)O2	-1	x	x	x	x	x	x
Cn1c(=O)c2ncn(CC(=O)Nc3nc(-c4ccc(Cl)cc4)cs3)c2n(C)c1=O	x	-2	24*	3	15	-15	1
C[C@H]1CN([C@@H](C)CO)C(=O)c2cc(-c3ccccc3)cnc2O[C@@H]1CN(C)C(=O)Cc1ccccc1	0	x	x	12	x	x	x
C[C@H]1CN([C@@H](C)CO)C(=O)c2cc(C#CCN(C)C)cnc2O[C@H]1CN(C)Cc1cccc(C(=O)O)c1	-8	x	x	66	x	x	x
COc1cccc(/C=C2/Sc3ccc(C(=O)NCCCN4CCCC4)cc3NC2=O)c1	u	-12	37*	5	-3	3	4
CC(C)(C)c1ccc(C(=O)Cn2nc(C(=O)O)c3ccccc3c2=O)cc1	x	-2	29*	10	x	x	6
CO[C@@H]1CN(C)C(=O)c2ccc(NS(=O)(=O)C3CCCCC3)cc2OC[C@@H](C)NC[C@@H]1C	-3	x	x	30	x	x	x
Cc1ccc(-c2n[nH]c(=S)n2/N=C/C=C/c2ccccc2[N+](=O)[O-])cc1	0	0	-6	x	10	-10	x
O=C(COc1ccc2ccccc2c1Br)Nc1ncn[nH]1	x	2	25*	-4	6	-6	6
SMILES	RAD54 inh	PvdQ acylase	dFosB act-1	S100A4 inh HTS	SR-BI HDL uptake	SR-BI uptake up	dFosB act-2
Cc1ccc(OCc2nnc(SCC(=O)Nc3sc(C)c(C)c3C#N)n2C)cc1	-16	1	26*	x	24	-24	0
CO[C@H]1CN(C)C(=O)c2cc(NC(=O)NC(C)C)ccc2OC[C@@H](C)N(C(=O)C2CCC2)C[C@@H]1C	0	x	x	9	x	x	x
CCOc1ccc(-n2cc(C(=O)Nc3cccc(OC)c3)c3cc(OC)c(OC)cc3c2=O)cc1	5	-8	40*	x	39	-39	4
Cc1[nH]nc2nc(SCC(=O)NC3CCCCC3)n(-c3ccc(Br)cc3)c(=N)c12	0	-12	52*	-2	-7	7	1
O=C(COc1ccccc1Cl)Nc1ccc(NC(=O)c2ccco2)cc1	7	0	21*	-5	8	-8	7
C[C@@H]1CN([C@@H](C)CO)C(=O)c2cc(NC(=O)c3ccccc3)ccc2O[C@@H](C)CCCCO[C@H]1CN(C)Cc1ccc(C(=O)O)cc1	3	x	x	-6	x	x	x
COc1ccc(NC(=O)c2cc(S(=O)(=O)N3CCS(=O)(=O)CC3)ccc2Cl)cc1	-9	-11	52*	x	6	-6	2
COc1cc2c(=O)n(Cc3ccccc3)c(=O)n(CC(=O)NCc3ccco3)c2cc1OC	1	1	31*	x	17	-17	5
COc1cc(OC)cc(C(=O)N[C@H](C(=O)Nc2nc(-c3ccc(OC)c(OC)c3)cs2)C(C)C)c1	0	-16	3	-8	x	x	x
O=C(NN1C(=O)/C(=C\c2cccnc2)SC1=S)C(c1ccccc1)c1ccccc1	2	14	-3	1	1	-1	x
CN1C(=O)c2cc(NC(=O)c3ccc(F)c(F)c3)ccc2OC[C@H]2O[C@H](CC(=O)N3CCOCC3)CC[C@@H]21	4	x	x	x	x	x	x
Cc1ccc(NC(=O)c2ncn(CC(=O)NCc3nc4ccccc4[nH]3)n2)cc1C	10	-18	47*	7	-3	3	-7
COC(=O)Cc1ccc(NC(=O)c2ccc(NC(=O)c3ccco3)cc2)cc1	x	-5	34*	4	65	-65	3
CC(C)CN(C(=O)COC(=O)/C=C/c1cccs1)c1c(N)n(Cc2ccccc2)c(=O)[nH]c1=O	x	-15	34*	-3	5	-5	3
CCCNC(=O)N(C)C[C@@H]1Oc2cc(-c3ccc(C)cc3)ccc2S(=O)(=O)N([C@H](C)CO)C[C@H]1C	-8	x	x	2	x	x	x
C[C@H](CO)N1C[C@H](C)[C@@H](CN(C)C(=O)Nc2ccc3c(c2)OCO3)Oc2ccc(NC(=O)Cc3cn(C)c4ccccc34)cc2C1=O	x	x	x	3	x	x	x
O=S(=O)(c1ccccc1F)N1CC[C@@H]2[C@H]1c1cc(-c3ccc(F)cc3)ccc1N[C@@H]2CO	5	x	x	2	x	x	x
